Assay results: ChEMBL document CHEMBL6127097, “Structure-Guided Discovery of cis-Hexahydro-pyrido-oxazinones as Reversible, Drug-like Monoacylglycerol Lipase Inhibitors” (J Med Chem, 2024)
Calls of active or inactive are those of the source.

Assays:
[1] = Drug concentration in mouse CSF at 30 mg/kg, ip measured after 8 hrs; assay type: ADME, organism-based, Cerebrospinal fluid; conditions: read-out: Ct
[2] = Average drug concentration in mouse plasma at 10 mg/kg, ip measured after 4 hrs; assay type: ADME, organism-based; conditions: in vivo
Method in brief: (§1)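 Mice received 3, 10 or 30 mg/kg i.p. The compound was dissolved in DMSO/Tween 80 (1:1) and diluted with 8 parts saline (NaCl/DMSO/TW80 80/10/10). Plasma was taken 4 h after injection and average concentrations reported.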

[3] = Inhibition of Cynomolgus monkey MAGL using native substrate by Rapidfire MS assay
[4] = Plasma protein binding in human assessed as fraction unbound by equilibrium dialysis based LC-MS/MS method; assay type: ADME, cell-free
Method in brief: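 Equilibrium dialysis across a 12–14 kDa cutoff membrane in a Teflon 96-well device. Pooled frozen plasma is adjusted to pH 7.4 and spiked at 1000 nM initial total, against Soerensen buffer pH 7.4. Incubation is 5 h at 37 °C, 5% CO2, with diazepam control in each well. %fu = 100 × buffer/matrix concentration after dialysis; recovery accepted at 80–120%.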

[5] = Effective permeability of compound at pH 7.4 at 20 uM incubated for 18 hrs by LCMS analysis; assay type: ADME; conditions: not told, read-out: Peff
Method in brief: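 PAMPA passive permeability. Donor holds 20 µM sample in 50 mM phosphate-buffered saline pH 7.4, at most 5% DMSO, in triplicate. The lipid/oil/lipid trilayer-impregnated hydrophobic filter sandwich is left unshaken 18 h at 21 °C. Reference, donor and acceptor solutions are analysed by LCMS to give P_eff.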

Monoglyceride lipase [6] = target: T1, Monoglyceride lipase (Mus musculus, UniProt O35678); test: Inhibition of mouse MAGL using native substrate by Rapidfire MS assay
T1 sequence (O35678 whole entry): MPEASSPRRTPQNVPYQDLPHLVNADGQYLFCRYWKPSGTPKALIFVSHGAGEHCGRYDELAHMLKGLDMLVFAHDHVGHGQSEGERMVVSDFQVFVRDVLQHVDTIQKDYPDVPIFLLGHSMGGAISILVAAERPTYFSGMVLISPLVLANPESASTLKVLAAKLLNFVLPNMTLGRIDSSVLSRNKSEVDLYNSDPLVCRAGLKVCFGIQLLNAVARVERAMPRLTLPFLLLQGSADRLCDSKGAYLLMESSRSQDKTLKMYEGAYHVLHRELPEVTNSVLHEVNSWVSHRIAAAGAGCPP

mouse P-gp = test: Apparent permeability across apical to basolateral side in pig LLC-PK1 cells expressing mouse P-gp; assay type: ADME, cell-based, Sus scrofa
Method in brief: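 LLC-PK1 porcine kidney cells transfected with human or mouse P-gp were grown as polarized monolayers on filter membranes. Compound was dosed to the apical side and receiver appearance followed over 3 h at 37 °C. A→B Papp was measured with the P-gp inhibitor zosuquidar present at 1 µM.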

[7] = Average drug concentration in mouse plasma at 30 mg/kg, ip measured after 2 hrs; assay type: ADME, organism-based; conditions: read-out: Cave
Method in brief: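 In a time course, mice were injected i.p. with 30 mg/kg in NaCl/DMSO/Tween 80 (80/10/10). Average plasma levels were determined at the stated time points over 24 h.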

[8] = Genotoxicity in Salmonella typhimurium by Ames test; assay type: toxicity; conditions: salmonella enterica subsp. enterica serovar typhimurium
[9] = Average drug concentration in mouse plasma at 3 mg/kg, ip measured after 4 hrs; assay type: ADME, organism-based; conditions: in vivo; method in brief: as §1
[10] = Octanol-water partition coefficient, logD of the compound at pH 7.4 incubated for 1.5 hrs by shake flask based LC-UV/MS analysis; assay type: physicochemical; conditions: pH 7.4, 1.5 h, 1.5 h
Method in brief: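 CAMDIS shake-flask variant. 10 mM DMSO stock is diluted into 25 mM phosphate pH 7.4 over a 1-octanol-impregnated PVDF membrane and shaken 1.5 h at 21 °C, at two octanol/buffer ratios, in triplicate. Remaining aqueous concentration is read by LC/MS; logD comes from the difference with and without octanol.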

Monoglyceride lipase [11] = target: T2, Monoglyceride lipase (Homo sapiens, UniProt Q99685); test: Inhibition of human MAGL using native substrate by Rapidfire MS assay
T2 sequence (Q99685 whole entry): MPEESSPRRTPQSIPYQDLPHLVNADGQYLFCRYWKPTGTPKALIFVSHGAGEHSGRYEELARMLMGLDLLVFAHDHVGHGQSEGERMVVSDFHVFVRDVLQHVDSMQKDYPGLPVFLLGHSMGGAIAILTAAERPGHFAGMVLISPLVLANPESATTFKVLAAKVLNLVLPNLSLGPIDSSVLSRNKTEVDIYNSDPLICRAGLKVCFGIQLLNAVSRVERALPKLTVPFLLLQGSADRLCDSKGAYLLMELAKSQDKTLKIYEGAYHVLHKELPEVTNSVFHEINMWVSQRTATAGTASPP

[12] = Drug concentration in mouse CSF at 30 mg/kg, ip measured after 4 hrs; assay type: ADME, organism-based, Cerebrospinal fluid; conditions: read-out: Ct
[13] = Cmax in Wistar rat at 5 mg/kg, po measured upto 24 hrs by LC-MS/MS analysis; assay type: ADME, organism-based; conditions: in vivo
Method in brief: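 Male Wistar rats (N = 3 per group) received a single dose. The i.v. dose was 1 mg/kg in NMP/0.9% NaCl 30:70. The p.o. dose was 5 mg/kg in NMP/HPMC/diisooctyl sulfosuccinate 10:90. Blood was taken into K2EDTA from 0.083 (i.v.) or 0.25 h to 24 h. Plasma was assayed by LC-MS/MS and analysed non-compartmentally.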

Mus musculus = test: Antiinflammatory activity in LPS-induced CD-1 mouse neuroinflammation model assessed as decrease in peripheral tissue LCN2 mRNA expression at 30 mg/kg, ip measured after 6 hrs by qRT-PCR analysis; assay type: functional, organism-based
Method in brief: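 CD-1 mice were dosed with NaCl + vehicle, LPS (5 mg/kg) + vehicle, or LPS + inhibitor at 30 mg/kg i.p. (vehicle NaCl/DMSO/Tween 80, 80/10/10). They were sacrificed 6 h post-compound. LCN2 and IL1b mRNA in peripheral tissue were measured by droplet digital qRT-PCR.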

[14] = target: T3, Monoacylglycerol lipase ABHD6 (Mus musculus) (UniProt Q8R2Y0); test: Inhibition of ABHD6 in mouse brain lysates at 10 uM by ABPP assay; assay type: subcellular
T3 sequence (whole entry): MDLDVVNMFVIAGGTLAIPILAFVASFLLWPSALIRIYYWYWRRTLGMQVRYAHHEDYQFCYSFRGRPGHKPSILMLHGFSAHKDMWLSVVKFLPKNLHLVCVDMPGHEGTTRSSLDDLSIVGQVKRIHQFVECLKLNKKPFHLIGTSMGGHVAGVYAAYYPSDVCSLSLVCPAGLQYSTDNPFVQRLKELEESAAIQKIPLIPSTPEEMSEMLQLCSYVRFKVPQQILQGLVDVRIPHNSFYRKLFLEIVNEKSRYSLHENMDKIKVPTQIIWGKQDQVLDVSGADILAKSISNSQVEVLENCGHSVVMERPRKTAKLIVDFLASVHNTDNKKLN
Method in brief: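 Gel-based activity-based protein profiling of hydrolases, with the inhibitor at 10 µM.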

SMILES | concentration at 8 h [1] | Cave [2] | IC50 [3] | fraction unbound [4] | Papp at 18 h, 20 µM [5] | IC50 (Monoglyceride lipase [6]) | Papp A→B (mouse P-gp) | concentration at 2 h [7] | Activity [8] | Cave [9] | logD [10] | IC50 (Monoglyceride lipase [11]; read-out: IC50) | IC50 (Monoglyceride lipase [11]; read-out: pIC50 (converted)) | concentration at 4 h [12] | Cmax [13] | Activity (Mus musculus) | inhibition [14]
O=C1CO[C@H]2CCN(C(=O)N3CCC(Cc4ccc(C(F)(F)F)cc4)CC3)C[C@H]2N1 [listing 1 of 2 here] | 346 nM | 7496 nM | 16 nM | 0.043 | 12.8 ×10⁻⁶ cm/s | 91 nM | 24.4 ×10⁻⁶ cm/s | 42000 nM | Non-Toxic | 1901 nM | 3.3 | 32 nM | 28.2 nM | 455 nM | 1290 ng/mL | – | –
O=C1CO[C@H]2CCN(C(=O)N3CCC(Cc4ccc(C(F)(F)F)cc4)CC3)C[C@H]2N1 [listing 2 of 2 here] | – | – | – | – | – | – | – | – | – | – | – | – | – | – | – | inactive | inactive
